MC4R barr agon: agonists of human melanocortin 4 receptor (MC4R) beta-arrestin; U2OS MC4R beta-arrestin complementation, luminescence; percent of melanotan II response, DMSO zero; activation, % at 8.9 µM; 0.98% of 360,000 active; AID 540308;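 active = activation above a per-plate cutoff, the mean activation of sample wells on that plate plus 3 SD, cut at about 8% in these data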
MC4R antag cAMP: human MC4R antagonism in cAMP assay. P32245. MC4R-expressing cells, MTII-stimulated cAMP, LANCE TR-FRET. inhibition, % at 6.5 µM. 0.48% of 360,000 active;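 active = inhibition above its plate's cutoff, the mean of tested wells on that plate plus 3 SD, cut at about 29% in these data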
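Assay system: human MC4R-expressing U2OS cells; reagent: Melanotan II stimulation of cells; dosing: 6.5 µM single dose; timing: compound 30 min, challenge 1 h, detection 1 h; signal: TR-FRET cAMP assay; replicates: one well per compound, no replicates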
NTR1 ag: NTR1 (human) agonism; P30989; AID 493036; activation, % at 20 µM; NTR1-U2OS beta-arrestin-GFP spot imaging, agonist mode; 0.17% of 330,000 active;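 active = activation at or above 40% of the spot to cytoplasm intensity ratio, with at least 20 cells analyzed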
Target sequence (P30989 whole entry, looked up): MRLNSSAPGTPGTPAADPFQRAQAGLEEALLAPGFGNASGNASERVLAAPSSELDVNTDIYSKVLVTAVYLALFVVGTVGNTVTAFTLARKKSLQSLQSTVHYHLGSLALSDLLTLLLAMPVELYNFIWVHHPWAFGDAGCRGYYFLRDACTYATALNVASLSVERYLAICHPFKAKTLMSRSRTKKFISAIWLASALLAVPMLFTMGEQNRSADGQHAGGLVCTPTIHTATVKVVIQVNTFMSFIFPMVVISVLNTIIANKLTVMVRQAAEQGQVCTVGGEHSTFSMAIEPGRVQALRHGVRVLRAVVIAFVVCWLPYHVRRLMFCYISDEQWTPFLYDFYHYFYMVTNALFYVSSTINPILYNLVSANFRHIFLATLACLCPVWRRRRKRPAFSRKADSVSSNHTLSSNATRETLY
Rev-erbA mod: modulators of human Rev-erb alpha DNA binding. P20393. Rev-erbα–FITC-DNA binding, fluorescence polarization, 90 min. activity, % at 10 µM. 0.79% of 370,000 active. AID 1259318;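 active = activity above about 14%, limit read from the data; passing the limit was not always enough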
PG9 binder: PG9 antibody binding by small molecule; TR-FRET gp120-PG9 antibody binding; inhibition, % at 6.7 µM; 0.43% of 360,000 active; in the data active = inhibition above about 8.5%
U2OS cAMP counter: counter-screen for MC4R antagonists: nonselective cAMP signaling inhibitors; shares compounds with MC4R antag cAMP; parental U2OS, forskolin cAMP, LANCE TR-FRET; inhibition, % at 6.5 µM; 26% of 1,600 active; AID 602193;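 active = mean inhibition over triplicates above the low-control well mean plus 3 SD, set per campaign, cut at about 13% in these data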;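 note: signal is single emission at 671 nm which falls as cellular cAMP rises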
MC4R antag conf: human MC4R cAMP antagonism confirmation | shares compounds with MC4R antag cAMP | MC4R-expressing cells, MTII-stimulated cAMP, TR-FRET | inhibition, % at 6.5 µM | 27% of 1,600 active | AID 602195; in the data active = inhibition above about 29%
Numbers stand for hits. Compounds with a hit are over-represented: about 2.5% of the library has one in this group of screens.

For O=C(COC(=O)CNC(=O)c1cccc(F)c1)NCCC1=CCCCC1 the results were MC4R barr agon inactive, MC4R antag cAMP 28.5, NTR1 ag inactive, Rev-erbA mod inactive, PG9 binder inactive, U2OS cAMP counter 18.3 and MC4R antag conf 40.4.
NS(=O)(=O)c1ccc(N2N=C(c3ccccc3)CC2c2ccc(Br)cc2)cc1 (stereo unspecified) was read as MC4R barr agon inactive, MC4R antag cAMP 37, Rev-erbA mod inactive, PG9 binder inactive, U2OS cAMP counter inactive and MC4R antag conf inactive.
For Cc1cccc(NC(=S)NC(=O)c2ccc(-c3ccccc3)cc2)n1 the results were MC4R barr agon inactive, MC4R antag cAMP inactive, NTR1 ag inactive, Rev-erbA mod inactive and PG9 binder inactive.
For COc1ccc(N/C=C/C(=O)c2ccc(OC)c(OC)c2)cc1 the results were MC4R barr agon inactive, MC4R antag cAMP inactive, NTR1 ag inactive, Rev-erbA mod inactive and PG9 binder inactive.
For CCOC(=O)C1=C(COC(=O)CNS(=O)(=O)c2ccc(C)c(C)c2)NC(=O)NC1C (stereo unspecified) the results were MC4R barr agon inactive, MC4R antag cAMP 30.1, Rev-erbA mod inactive, PG9 binder inactive, U2OS cAMP counter inactive and MC4R antag conf inactive.
`COC(=O)C1=C(C)N(C)C(=NCc2ccc3c(c2)OCO3)NC1c1ccc(F)cc1` (stereo unspecified) gave Rev-erbA mod inactive and PG9 binder inactive.
For Cc1nn(Cc2ccc([N+](=O)[O-])cc2)c(=O)n1N(C)c1ncc(C(F)(F)F)cc1Cl the results were MC4R barr agon inactive, MC4R antag cAMP inactive, NTR1 ag inactive, Rev-erbA mod inactive and PG9 binder inactive.
Screening COc1cccc(CN(C)C(=O)[C@H]2O[C@@H](n3cnc4c(=O)[nH]c(N)nc43)[C@H](O)[C@@H]2O)c1 returned Rev-erbA mod inactive and PG9 binder inactive.
Screening COc1cc(N=Nc2ccc(Br)cc2)cc(C=O)c1O returned MC4R barr agon inactive, MC4R antag cAMP 34, Rev-erbA mod inactive, PG9 binder inactive, U2OS cAMP counter inactive and MC4R antag conf inactive.
For CCC(C)Nc1nc(Cl)nc(N(C#N)CN2C(=O)c3ccccc3S2(=O)=O)n1 (stereo unspecified) the results were MC4R barr agon inactive, MC4R antag cAMP 47.6, NTR1 ag inactive, Rev-erbA mod inactive, PG9 binder inactive, U2OS cAMP counter 22.8 and MC4R antag conf 39.8.
COc1ccc(-n2cccc2/C=C2\C(=N)N3N=C(C(C)C)SC3=NC2=O)cc1 was read as MC4R barr agon inactive, MC4R antag cAMP 47, NTR1 ag inactive, Rev-erbA mod inactive, PG9 binder inactive, U2OS cAMP counter inactive and MC4R antag conf inactive.
`CCN1CCN(Cc2ccc(NC(=O)c3cc(NC(=O)c4cc(C)on4)cc(OC)c3)cc2C(F)(F)F)CC1` gave MC4R barr agon inactive, MC4R antag cAMP inactive, NTR1 ag inactive, Rev-erbA mod inactive and PG9 binder inactive.
Screening OCC1(CCCc2ccccc2)CCN(C2CCSCC2)CC1 returned MC4R barr agon inactive, MC4R antag cAMP inactive, NTR1 ag inactive, Rev-erbA mod inactive and PG9 binder inactive.
Screening Cc1cc(C2(c3ccc(O)c(C)c3)C(=O)Nc3ccccc32)ccc1O returned MC4R barr agon inactive, MC4R antag cAMP inactive, NTR1 ag inactive, Rev-erbA mod inactive and PG9 binder inactive.
For O=C(Nc1nnc(Cc2c[nH]c3ccccc23)s1)c1ccc(Cl)cc1Cl the results were MC4R barr agon inactive, MC4R antag cAMP inactive, NTR1 ag inactive, Rev-erbA mod inactive and PG9 binder inactive.
Screening O=C(CN(c1cccc(C(F)(F)F)c1)S(=O)(=O)c1ccc(Cl)c([N+](=O)[O-])c1)NCc1ccc(F)cc1 returned MC4R barr agon inactive, MC4R antag cAMP 29, NTR1 ag inactive, Rev-erbA mod inactive, PG9 binder inactive, U2OS cAMP counter 18 and MC4R antag conf 57.
Screening CC1CCN(c2nc(-c3cccnc3)nc3scc(-c4ccccc4)c23)CC1 returned MC4R barr agon inactive, MC4R antag cAMP inactive, NTR1 ag inactive, Rev-erbA mod inactive and PG9 binder inactive.
For O=C(CN1C(=O)c2cccc([N+](=O)[O-])c2C1=O)N1CCN(c2ccc(F)cc2)CC1 the results were MC4R barr agon inactive, MC4R antag cAMP 34.4, NTR1 ag inactive, Rev-erbA mod inactive, PG9 binder inactive, U2OS cAMP counter 26.7 and MC4R antag conf 43.4.

Compound activity as filed in PubChem BioAssay.
